RGS4 inh: human RGS4 inhibition | HEK293 M3R/RGS4 inducible, Fluo-4 calcium flux; active compounds read high; triggered by carbachol at its EC20 | B-score at 10 µM | 0.45% of 310,000 active;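 active means B-score, a plate-corrected calcium signal, over three deviations above library mean, with baseline fluorescence within five deviations of library mean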;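 further: RGS4 expression induced by doxycycline in cells with stable M3 receptor; B-score is computed from the integrated fluorescence ratio over baseline after carbachol; higher B-score means a larger calcium signal and so more RGS4 inhibition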
Target sequence (P49798 whole entry, looked up): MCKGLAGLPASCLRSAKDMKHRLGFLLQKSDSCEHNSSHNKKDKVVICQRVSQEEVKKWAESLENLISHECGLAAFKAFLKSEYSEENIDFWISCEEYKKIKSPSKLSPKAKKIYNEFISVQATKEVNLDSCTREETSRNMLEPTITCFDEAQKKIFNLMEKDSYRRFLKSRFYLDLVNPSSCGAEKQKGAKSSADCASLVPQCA
MrgX1 agonist: human MrgX1 receptor agonism, primary screen; Q96LB2; MrgX1-HEK293 cells, Fluo-4 calcium fluorescence, agonist mode; active compounds read high; B-score at 10 µM; 0.44% of 310,000 active;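 active means calcium response B-score plate-corrected fluorescence ratio at least 3 library SD, with starting fluorescence B-score inside 5 SD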
Target sequence (Q96LB2 whole entry, looked up): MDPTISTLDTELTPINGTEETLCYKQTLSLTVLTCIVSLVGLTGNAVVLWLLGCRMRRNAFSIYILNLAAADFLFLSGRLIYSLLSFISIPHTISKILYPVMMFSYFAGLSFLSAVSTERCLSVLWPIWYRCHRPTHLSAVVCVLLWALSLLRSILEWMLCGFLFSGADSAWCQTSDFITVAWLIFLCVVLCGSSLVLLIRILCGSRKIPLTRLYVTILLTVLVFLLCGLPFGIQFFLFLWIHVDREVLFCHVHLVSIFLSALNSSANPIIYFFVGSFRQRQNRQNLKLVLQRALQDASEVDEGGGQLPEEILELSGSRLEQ
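Material: HEK293 cells stably expressing human MrgX1 receptor | Quantity: 15,000 cells per well | Times: Cells plated overnight, dye loaded 0.5 h 37 °C, 0.5 h room temperature | Measured by: Kinetic Fluo-4 NW fluorescence of intracellular calcium | Control set: Positive and negative controls per plate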
MrgX1 allo act: human MrgX1 positive allosteric modulation, primary screen; 0.63% of 310,000 active; Q96LB2; B-score at 10 µM; MrgX1-HEK293, Fluo-4 calcium flux, FDSS; active compounds read high; AID 588675;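 active means plate-corrected calcium response at least 3 library SD above typical, normal starting fluorescence, not activating the receptor alone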;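 further: compound read alongside a low EC10 to EC30 dose of BAM8-22 agonist; peak minus trough fluorescence over baseline measured at the second addition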
MrgX1 antag: antagonists of human MrgX1 receptor; MRGX1-HEK293 calcium flux, Fluo-4, BAM8-22 antagonism; active compounds read low; B-score at 10 µM; 1.3% of 310,000 active; AID 588676;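 active means calcium-response B-score plate-corrected more than 3 library SD below zero, starting fluorescence within 5 deviations, no agonist response on first addition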;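 further: peak minus trough fluorescence over baseline after final BAM8-22 challenge near maximal dose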
RGS4 act: potentiators or activators of RGS4. HEK293 M3R/inducible RGS4, carbachol calcium flux Fluo4; active compounds read low. B-score at 10 µM. 0.92% of 310,000 active;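 active means B-score of the integrated calcium signal more than 4 SD below the library mean, with starting fluorescence not abnormally high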;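 further: negative B-score means reduced calcium response which marks RGS4 activation or potentiation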
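System – HEK293 FlpIn-TREx cells, stable M3R, doxycycline-inducible RGS4 · Reagent – ECmax carbachol challenge · Times – compound preincubation 20 min at room temperature before agonist · Technique – Fluo4 fluorescence kinetic imaging of calcium · Measure – B score of integrated Fluo4 ratio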
MrgX1 ant reconf: reconfirmed antagonist of human MrgX1 receptor signaling | remaining BAM8-22 calcium response % of control (active compounds read low), % at 10 µM | MrgX1-HEK293, BAM8-22 calcium flux, Fluo-4; active compounds read low | shares compounds with MrgX1 antag | 19% of 2,300 active;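 active means remaining agonist calcium response no higher than 100% minus 3 SD of agonist-only control wells, with starting fluorescence near control levels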;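 further: agonist BAM8-22 given at a near maximal EC90 to ECmax level; peak minus minimum fluorescence divided by baseline after agonist addition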
HEK293 Ca flux: activity in parental HEK293 cells lacking MrgX1; shares compounds with MrgX1 antag; 2% of 4,000 active; AID 624111; Fluo-4 calcium fluorescence, FDSS; fluorescence ratio F(max-min)/F0 at 10 µM;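 active means duplicate-averaged calcium fluorescence ratio at least three times the standard deviation of buffer wells, a nonspecific response in parental cells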
HEK293 Ca counter: activity in parental HEK293 cells without MrgX1. fluorescence ratio F(max-min)/F0 at 10 µM. parental HEK293 calcium flux, Fluo-4 fluorescence ratio; active compounds read high. shares compounds with MrgX1 antag. 0.4% of 4,000 active;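 active means calcium fluorescence ratio, averaged over duplicates, at least 3 SD of the buffer-well ratio, meaning a nonspecific response in receptor-free cells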;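 further: untransfected parental HEK293 lacking MrgX1 used as counterscreen for MrgX1 allosteric activators; fluorescence change taken during the second addition on a kinetic imager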
HEK293 Ca cntr2: counter-screen for MrgX1 activators: effect in parental HEK293 cells; Fluo-4 calcium fluorescence (FDSS); active compounds read high; shares compounds with MrgX1 antag; AID 624115; fluorescence ratio F(max-min)/F0 at 10 µM; 8.7% of 4,000 active;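 active means calcium fluorescence ratio at least three times the spread of buffer wells, meaning a non-specific response in parental cells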
Numbers stand for hits; . = inactive; / = not tested or not shown. Sampled rows, rich in hits. Any-hit rate of the full collection: about 3.5%.

SMILES	RGS4 inh	MrgX1 agonist	MrgX1 allo act	MrgX1 antag	RGS4 act	MrgX1 ant reconf	HEK293 Ca flux	HEK293 Ca counter	HEK293 Ca cntr2
COc1ccc(-n2c(CNC(=O)c3cccs3)n[nH]c2=S)cc1	.	.	.	-4.8	.	.	.	.	.
Cc1ccc(Cl)c(OCC(=O)Nc2sc(C)c(C)c2C#N)c1	.	.	.	-7.9	.	.	.	.	.
CCn1cnc2cc(NCc3ccc(OC)cc3)ccc21	.	.	.	.	.	/	/	/	/
CC(=O)N[C@@H](Cc1c[nH]c2ccccc12)C(=O)NCCc1ccc(S(N)(=O)=O)cc1	.	.	.	.	.	/	/	/	/
COC(c1ccccc1)c1nnc(CCC(=O)N2CCN(C3CCCC3)CC2)o1 (configuration not stated)	.	.	.	-6.32	.	.	.	.	.
O=C(Nc1ccc(NC(=O)c2ccccc2)nc1)c1ccncc1	.	.	.	-6.8	.	.	.	.	.
O=C(/C=C/c1ccco1)Nc1nc(-c2ccccc2)cs1	.	.	.	.	.	/	/	/	/
c1ccc(CN2CCC(N3CCN(Cc4ccc5c(c4)OCO5)CC3)CC2)cc1	.	.	.	.	.	/	/	/	/
CN(C)CCN(C(=O)c1ccc(C(=O)c2ccccc2)cc1)c1nc2cc3c(cc2s1)OCO3	.	.	.	.	.	/	/	/	/
COc1ccc(-c2cn3c(C)c(C(=O)Nc4cccc(C)n4)sc3n2)cc1	.	.	.	-5.3	.	82%	.	.	.
COc1ccc(OCC(O)CNC(=O)c2cccs2)cc1 (configuration not stated)	.	.	.	.	.	/	/	/	/
Cc1nccn1CCOc1ccc(Cl)cc1	.	.	.	.	.	/	/	/	/
Cc1c(C(=O)N2CCOCC2)c(S(=O)(=O)Nc2cccc(C#N)c2)c(C)n1C	.	.	.	.	.	/	/	/	/
Cn1c(SCC(=O)c2c(N)n(C)c(=O)n(C)c2=O)nnc1-c1ccccc1F	.	.	.	-5.25	.	.	.	.	.
C=CCSc1ncc(CO)n1Cc1ccccc1	.	.	.	.	.	/	/	/	/
CCOC(=O)N1CCN(C(=O)CN(Cc2ccc(Cl)cc2)S(C)(=O)=O)CC1	.	.	.	-6.23	.	.	.	.	.
CCOC(=O)CCNC(=O)N1CCCC(N(C)CCc2ccccc2)C1 (configuration not stated)	.	.	.	.	.	/	/	/	/
CCCNC(=O)C(NS(=O)(=O)c1cccc2nsnc12)c1ccccc1 (configuration not stated)	.	.	.	-6.9	.	.	.	.	.
O=C(OCc1ccccc1)/C(=C/c1cccc(Br)c1)NC(=O)c1ccco1	.	.	.	.	.	/	/	/	/
COc1ccc(-n2c(Cc3cccn3C)nnc2SCC(=O)Nc2ccc(C)c(Cl)c2)cc1	.	.	.	-4.8	.	.	.	.	.
Cc1ccc(Nc2c3c(nc4ncnn24)CCC3)cc1	.	.	.	-7.2	.	.	.	.	.
CC1(C)CCCN(Cc2c(O)ccc3c(=O)c(-c4nc5ccccc5s4)c(N)oc23)C1	.	.	.	.	.	/	/	/	/
O=S(=O)(Nc1ncn[nH]1)c1ccc2ccccc2c1	.	.	.	.	.	/	/	/	/
CCNC(=S)SCCOc1ccccc1C	.	.	.	.	.	/	/	/	/
O=C(Nc1ccccc1N1CCOCC1)c1ccccc1NS(=O)(=O)c1ccc(F)c(F)c1	.	.	.	.	.	/	/	/	/
SMILES	RGS4 inh	MrgX1 agonist	MrgX1 allo act	MrgX1 antag	RGS4 act	MrgX1 ant reconf	HEK293 Ca flux	HEK293 Ca counter	HEK293 Ca cntr2
Cc1cc2c(cc1S(=O)(=O)NCc1ccc(N(C)C)cc1)OCC(=O)N2	.	.	.	.	.	/	/	/	/
Cc1[nH]c2ccccc2c1SCCN	.	.	.	-7.5	.	.	.	.	.
Cc1cccc(NC(=O)C(=O)NCC2CCCN2S(=O)(=O)c2cccs2)c1C (configuration not stated)	.	.	.	-5.5	.	.	.	.	.
O=[N+]([O-])c1ccc(N2CCc3ccccc3C2)cc1	.	.	.	.	.	/	/	/	/
Cc1cc(NCc2ccccc2)nc(N2CCOCC2)n1	.	.	.	.	.	/	/	/	/
O=C(O)c1ccc2ncsc2c1	.	.	.	-5.6	.	68%	.	.	.
O=C(O)c1cccc(S(=O)(=O)N2CCN(c3ccccn3)CC2)c1	.	.	.	.	.	/	/	/	/
COc1cc2cc(C(=O)O)[nH]c2c(OC)c1OC	.	.	.	-5.7	.	.	.	.	.
O=C(NCC1CCCN1S(=O)(=O)c1cccs1)C(=O)Nc1ccccc1 (configuration not stated)	.	.	.	.	.	/	/	/	/
COC(=O)CSc1nc2c(c(-c3ccc(C)o3)c1C#N)CCCC2	.	.	.	-6.9	.	.	.	.	.
O=C(CN1C(=O)C2C3c4ccccc4C(c4ccccc43)C2C1=O)N1CCOCC1 (configuration not stated)	.	.	.	-5.2	.	.	.	.	.
CN1CCN(c2ccc(Cl)cc2NS(=O)(=O)c2ccccc2Cl)CC1	.	.	.	-5.3	.	81.4%	.	.	.
COC(=O)c1ccc(Oc2ccc(S(=O)(=O)N3CCCCC3)cc2N)cc1	.	.	.	-4.89	.	.	.	.	.
O=C(COC(=O)c1cc(Cl)ccc1Cl)Nc1ccc2[nH]c(=O)[nH]c2c1	.	.	.	.	.	/	/	/	/
S=c1[nH]nc(-c2ccc(Cl)cc2Cl)n1-c1ccccc1	.	.	.	.	.	/	/	/	/
CCC1(c2ccc(F)cc2)NC(=O)N(CC(=O)c2cc(C)n(C3CC3)c2C)C1=O (configuration not stated)	.	.	.	-6.26	.	.	.	.	51
CCOC(=O)N1CCC(=NNC(=O)NC2CCCCC2)CC1	.	.	.	-21	.	.	.	.	.
COC(=O)C1=C(N)Oc2cc(C)n(Cc3cccnc3)c(=O)c2C1c1cccc(OC)c1OC (configuration not stated)	.	.	.	-13.1	.	.	.	.	.
Cc1ccc(C2(C)NC(=O)N(CC(=O)NC(=O)NC(C)C)C2=O)cc1 (configuration not stated)	.	.	.	.	.	/	/	/	/
